The source made the active and inactive calls. No cut-off for these calls is given here.
Key:
[1] = Antiviral activity against Hepatitis B virus subtype adw2 infected in human HuH7 cells assessed as reduction in HBcAg level at 5 ug/ml after 2 days by immunoblot method relative to control; type: functional
Procedure, shortened: (§1)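 Huh7 cells were transfected with pHBV1.2 (1.2-fold HBV adw2 genome) for 2 days, then exposed to 2.5, 5 or 10 μg/mL for another 2 days. Whole-cell protein was extracted with protease inhibitors. SHBs, HBcAg and HBx were detected by immunoblot, with α-tubulin for comparison.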

[2] = Effect on AP-2 (unknown origin) promoter activity expressed in human HuH7 cells cotransfected with pHBV1.2 at 10 ug/ml after 24 hrs by luciferase reporter gene assay; type: cell-based
Procedure, shortened: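 Huh7 seeded in 24-well plates for 24 h. They were cotransfected with pHBV1.2 plus a luciferase reporter carrying the AP-2 (pAP2-Luc) or ISRE (pISRE-Luc) element, at 1 μg/well, and pRLSV40, in serum-free DMEM for 24 h. After a PBS wash, cells were placed in DMEM with 2% FBS and treated with 10 μg/mL. Luciferase was read from lysates; mean ± SD, n = 3.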

Huh-7 [3] = assay: Decrease in IKBalpha protein expression in human HuH7 cells transfected with pHBV1.2 after 2 days by immunoblot method; type: functional, cell-based
Procedure, shortened: (§2)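 Huh7 cells were transfected with pHBV1.2 for 2 days, then treated at 2.5, 5 or 10 μg/mL for another 2 days. Whole-cell protein was extracted with protease inhibitors. NF-κB p65/p50, phospho-p65, IKKα/β and IκBα/phospho-IκBα were detected by immunoblot. Blots are representative of three experiments.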

[4] = Antiviral activity against Hepatitis B virus subtype adw2 infected in human HepG2.2.15 cells assessed as inhibition of HBeAg secretion by EIA
Homo sapiens = species on record: Homo sapiens; assay: Decrease in SAPK/JNK phosphorylation in human HuH7 cells transfected with pHBV1.2 at 2.5 to 10 ug/ml after 2 days by immunoblot method
[5] = Antiviral activity against Hepatitis B virus subtype adw2 infected in human HuH7 cells assessed as effect on HBx level at 2.5 ug/ml after 2 days by immunoblot method relative to control; type: functional; procedure, shortened: as §1
Huh-7 [6] = assay: Decrease in IKBalpha protein expression in human HuH7 cells transfected with pHBV1.2 at 10 ug/ml after 2 days by immunoblot method relative to control; type: functional; procedure, shortened: as §2
Hepatitis B virus [7] = assay: Decrease in HBV core promoter activity infected in human HuH7 cells cotransfected with pHBV1.2 at 10 ug/ml after 24 hrs by luciferase reporter gene assay; type: cell-based
Procedure, shortened: (§3)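 Huh7 cells were seeded for 24 h, then cotransfected with pHBV1.2, pRLSV40 and a pGL4.17-based Core (nt 1636-1851), S (nt 3114-220), PreS (nt 2438-2855) or X (nt 1071-1357) promoter-luciferase construct for 24 h. Cells were then treated at 10 μg/mL for 24 h and lysates were assayed for luciferase. Mean ± SD, n = 3.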

Huh-7 [8] = assay: Cytotoxicity against human HuH7 cells infected with Hepatitis B virus subtype adw2 assessed as reduction in cell viability at >80 ug/ml after 3 days by MTS assay; type: cell-based; details: huh-7, 72 h
Procedure, shortened: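 HBV-expressing Huh7 cells were plated for 24 h, then exposed to serial dilutions (2.5–160 μg/mL) for 3 days. Viability was measured by MTS assay. Mean ± SD, n = 4, compared with untreated cells.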

Hepatitis B virus [9] = assay: Decrease in HBV X promoter activity infected in human HuH7 cells cotransfected with pHBV1.2 at 10 ug/ml after 24 hrs by luciferase reporter gene assay; type: cell-based; procedure, shortened: as §3
[10] = Antiviral activity against Hepatitis B virus in human HepG2.2.15 cells assessed as inhibition of HBsAg secretion by EIA
[11] = Decrease in AP-1 (unknown origin) promoter activity expressed in human HuH7 cells cotransfected with pHBV1.2 at 10 ug/ml after 24 hrs by luciferase reporter gene assay; type: cell-based
Procedure, shortened: (§4)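 Huh7 cells were seeded for 24 h, then cotransfected with pHBV1.2, pRLSV40 and pAP1-Luc or pNF-κB-Luc responsive-element reporter for 24 h. Cells were treated at 10 μg/mL for 24 h and lysates were assayed for luciferase. Mean ± SD, n = 3, compared with untreated cells.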

[12] = Cytotoxicity against human HepG2.2.15 cells assessed as reduction in cell viability after 3 days by MTS assay; details: read-out: TC50
[13] = system: Hepatitis B virus subtype adw2; assay: Antiviral activity against Hepatitis B virus subtype adw2 infected in human HuH7 cells assessed as reduction in SHBs level at 2.5 to 10 ug/ml after 2 days by immunoblot method; type: functional, cell-based; procedure, shortened: as §1
[14] = system: Hepatitis B virus subtype adw2; assay: Antiviral activity against Hepatitis B virus subtype adw2 infected in human HuH7 cells assessed as inhibition of viral DNA replication at 10 ug/ml cotreated with MAPK activator anisomycin after 2 days by RT-PCR method; type: functional, cell-based
Procedure, shortened: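 Huh7 cells were cotransfected with pHBV1.2 and, where stated, 0.5 or 2.5 μg pCMV-p65 (or empty vector) for 2 days, then treated at 10 μg/mL for 2 days. In separate wells, HBV-expressing cells received 10 μg/mL with or without anisomycin (10 μM) for 2 days. Secreted viral particles were kit-isolated and HBV DNA was measured by real-time PCR, n = 3.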

[15] = system: Hepatitis B virus subtype adw2; assay: Antiviral activity against Hepatitis B virus subtype adw2 infected in human HuH7 cells assessed as inhibition of HBsAg secretion after 3 days by EIA; type: functional, cell-based
Procedure, shortened: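 HBV-expressing Huh7 cells were given 2.5, 5 or 10 μg/mL for 3 days. HBsAg and HBeAg in the conditioned medium were measured by enzyme immunoassay. Mean ± SD, n = 3, compared with untreated cells.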

Huh-7 [16] = assay: Decrease in ERK1/2 protein expression in human HuH7 cells transfected with pHBV1.2 at 2.5 to 10 ug/ml after 2 days by immunoblot method
[17] = Antiviral activity against Hepatitis B virus subtype adw2 infected in human HuH7 cells assessed as reduction in HBcAg level at 10 ug/ml after 2 days by immunoblot method relative to control; type: functional; procedure, shortened: as §1
Huh-7 [18] = assay: Decrease in NF-kB p65 protein expression in human HuH7 cells transfected with pHBV1.2 at 2.5 ug/ml after 2 days by immunoblot method relative to control; type: functional; procedure, shortened: as §2
Hepatitis B virus [19] = assay: Decrease in HBV preS promoter activity infected in human HuH7 cells cotransfected with pHBV1.2 at 10 ug/ml after 24 hrs by luciferase reporter gene assay; type: cell-based; procedure, shortened: as §3
[20] = Decrease in NF-kB (unknown origin) promoter activity expressed in human HuH7 cells cotransfected with pHBV1.2 at 10 ug/ml after 24 hrs by luciferase reporter gene assay; type: cell-based; procedure, shortened: as §4

C=C1C[C@@]23CC[C@H]4[C@@](C)(CCC[C@@]4(C)NC(=O)NCCCC)[C@@H]2CC[C@]1(O)C3
fold change (FC) [1]: 0.81
Activity [2]: inactive
Activity (Huh-7 [3]): Dose-dependent effect
IC50 [4]: 20.4 µM
Activity (Homo sapiens): Active
fold change (FC) [5]: 1.12
fold change (FC) (Huh-7 [6]): 0.25
Activity (Hepatitis B virus [7]): Active
Activity (Huh-7 [8]): Toxic
Activity (Hepatitis B virus [9]): Active
IC50 [10]: 23.5 µM
Activity [11]: Active
CC50 at 72 h [12]: 972 µM
Activity [13]: Active
inhibition [14]: inactive
inhibition [15]: Dose-dependent effect
Activity (Huh-7 [16]): Active
fold change (FC) [17]: 0.11
fold change (FC) (Huh-7 [18]): 0.89
Activity (Hepatitis B virus [19]): Active
Activity [20]: Active
